Three molecules from ChEMBL document CHEMBL2177030 can be followed below.

Assay [1] has as its system Mycobacterium tuberculosis. Kind of assay: Inhibition of Mycobacterium tuberculosis LipY pre-incubated for 30 mins with enzyme before substrate addition by pH-stat technique. A digest of the protocol: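 Without NaTDC, LipY was incubated 30 min at 25 °C with inhibitor at xI 2–100. Residual activity was determined by pH-stat at 37 °C on TC4 in 2.5 mM Tris-HCl pH 7.5, 300 mM NaCl, 3 mM NaTDC. xI50 was taken from activity versus molar excess. Isopropanol-only controls were run. At least duplicate.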

Assay [2] deals with Monoacylglycerol lipase (Mycobacterium tuberculosis H37Rv) (UniProt O07427). Kind of assay: Inhibition of Mycobacterium tuberculosis Rv0183 pre-incubated for 30 mins with enzyme before substrate addition by pH-stat technique. A digest of the protocol: (§1)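 Rv0183 was preincubated 30 min at 25 °C without NaTDC at inhibitor molar excess 2, 4, 20, 40 or 100. Residual monoglyceride lipase activity was measured by pH-stat at 37 °C with MC18 emulsion, pH 8.0, 3 mM NaTDC. xI50 was read from the residual-activity curve. Solvent controls were run. At least duplicate.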
Chain of Monoacylglycerol lipase (Mycobacterium tuberculosis H37Rv) (O07427 whole entry): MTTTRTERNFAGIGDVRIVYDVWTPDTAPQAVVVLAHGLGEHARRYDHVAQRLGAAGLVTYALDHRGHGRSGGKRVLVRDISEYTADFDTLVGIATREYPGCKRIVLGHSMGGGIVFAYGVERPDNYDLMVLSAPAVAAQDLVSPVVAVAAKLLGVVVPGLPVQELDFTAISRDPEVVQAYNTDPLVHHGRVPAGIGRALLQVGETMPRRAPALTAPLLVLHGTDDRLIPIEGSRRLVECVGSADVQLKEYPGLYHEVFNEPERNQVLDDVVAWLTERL

In assay [3] the target is T1, Cutinase 1 (Fusarium vanettenii) (UniProt P00590).
T1 sequence (whole entry): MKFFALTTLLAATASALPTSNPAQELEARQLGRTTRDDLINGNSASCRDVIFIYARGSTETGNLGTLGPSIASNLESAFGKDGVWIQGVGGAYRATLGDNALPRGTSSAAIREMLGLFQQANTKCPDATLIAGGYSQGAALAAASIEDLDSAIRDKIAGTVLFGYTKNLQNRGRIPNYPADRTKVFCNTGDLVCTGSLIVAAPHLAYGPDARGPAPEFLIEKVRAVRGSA
The assay can be described thus: Inhibition of Fusarium solani pisi cutinase pre-incubated for 30 mins with enzyme before substrate addition by pH-stat technique. A digest of the protocol: (§2)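 Cutinase was preincubated for 30 min at 25 °C in 2 mM NaTDC, substrate absent, at inhibitor molar excess xI 2, 4, 20, 40 or 100. Residual activity was measured by pH-stat at 37 °C on TC4 emulsion at pH 8.0 with 0.25 mM NaTDC. xI50 is the molar excess giving 50% activity. Isopropanol controls were run. At least duplicate.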

The target in assay [4] is T2, Gastric triacylglycerol lipase (Canis lupus familiaris) (UniProt P80035).
T2 sequence (whole entry): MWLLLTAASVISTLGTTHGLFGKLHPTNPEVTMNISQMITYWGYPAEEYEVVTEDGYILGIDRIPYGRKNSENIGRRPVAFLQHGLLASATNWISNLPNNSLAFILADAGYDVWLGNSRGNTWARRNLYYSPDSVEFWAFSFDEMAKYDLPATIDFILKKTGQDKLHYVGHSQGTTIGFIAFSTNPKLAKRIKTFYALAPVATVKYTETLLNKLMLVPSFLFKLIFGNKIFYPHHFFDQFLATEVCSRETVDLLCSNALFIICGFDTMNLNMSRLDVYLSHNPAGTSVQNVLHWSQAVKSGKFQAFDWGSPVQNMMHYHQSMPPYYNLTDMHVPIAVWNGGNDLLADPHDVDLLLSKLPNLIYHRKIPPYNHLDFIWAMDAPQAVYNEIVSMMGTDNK
The assay can be described thus: Inhibition of dog recombinant gastric lipase expressed in transgenic maize pre-incubated for 30 mins with enzyme before substrate addition by pH-stat technique. The assay is classed as tissue-based. Conditions: Stomach. The essentials:
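Gastric lipase was incubated 30 min at 25 °C with 4 mM NaTDC at inhibitor xI 2–100. Residual activity was measured by pH-stat at 37 °C on TC4 emulsion in 150 mM NaCl, 2 mM NaTDC, 2 µM BSA, pH 5.5. xI50 is the molar excess halving activity. At least duplicate.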

In assay [5] the target is T3, Pancreatic lipase-related protein 2 (Cavia porcellus) (UniProt P81139).
T3 sequence (whole entry): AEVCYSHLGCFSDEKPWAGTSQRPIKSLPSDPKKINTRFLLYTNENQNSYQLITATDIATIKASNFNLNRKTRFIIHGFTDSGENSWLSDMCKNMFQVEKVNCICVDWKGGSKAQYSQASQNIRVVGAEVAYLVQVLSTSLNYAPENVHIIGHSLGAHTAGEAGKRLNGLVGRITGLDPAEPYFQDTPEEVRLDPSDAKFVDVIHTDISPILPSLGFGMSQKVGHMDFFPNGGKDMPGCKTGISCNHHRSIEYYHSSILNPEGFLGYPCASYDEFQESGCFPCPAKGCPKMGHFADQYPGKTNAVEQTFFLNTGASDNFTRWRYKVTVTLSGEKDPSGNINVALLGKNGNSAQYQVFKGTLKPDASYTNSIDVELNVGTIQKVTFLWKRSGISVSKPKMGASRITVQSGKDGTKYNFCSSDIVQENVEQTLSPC
The assay can be described thus: Inhibition of guinea pig recombinant PLRP2 expressed in Aspergillus oryzae pre-incubated for 30 mins with enzyme before substrate addition by pH-stat technique.

For assay [6], the target named is T4, Pancreatic triacylglycerol lipase (Homo sapiens) (UniProt P16233).
T4 sequence (whole entry): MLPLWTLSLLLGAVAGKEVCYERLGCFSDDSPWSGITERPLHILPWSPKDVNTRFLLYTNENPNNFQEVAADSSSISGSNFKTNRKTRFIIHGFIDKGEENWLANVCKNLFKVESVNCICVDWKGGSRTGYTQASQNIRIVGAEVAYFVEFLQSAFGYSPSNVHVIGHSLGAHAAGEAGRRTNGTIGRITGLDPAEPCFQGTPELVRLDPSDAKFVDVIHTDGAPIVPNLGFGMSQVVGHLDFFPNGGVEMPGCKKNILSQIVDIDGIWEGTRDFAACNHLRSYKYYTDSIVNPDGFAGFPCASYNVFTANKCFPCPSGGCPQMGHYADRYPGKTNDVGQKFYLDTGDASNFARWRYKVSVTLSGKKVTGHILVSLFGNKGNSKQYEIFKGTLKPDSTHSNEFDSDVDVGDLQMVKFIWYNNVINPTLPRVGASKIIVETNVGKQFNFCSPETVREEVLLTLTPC

Assay [7] concerns the target Monoacylglycerol lipase (Mycobacterium tuberculosis H37Rv) (UniProt O07427). The assay can be described thus: Inhibition of Mycobacterium tuberculosis Rv0183 assessed as covalent bond formation with enzyme serine residue by measuring change in molecular weight of enzyme-compound complexes at 40 molar excess compound concentration pre-incubated for 30 mins with enzyme before substrate addition by MALDI-TOF mass spectrometry method. The essentials: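 Each enzyme was preincubated with the inhibitor for 30 min at 25 °C at xI 40, with the inhibitor taken from a 5 mg/mL isopropanol stock. Intact masses of native and inhibited protein were measured by MALDI-TOF. For tryptic mapping, 5–50 pmol protein was reduced with DTT, alkylated with iodoacetamide and digested overnight at 37 °C.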

Assay [8] deals with T2, Gastric triacylglycerol lipase (Canis lupus familiaris). The assay can be described thus: Inhibition of dog recombinant gastric lipase expressed in transgenic maize at 200 molar excess compound concentration pre-incubated for 2 hrs with enzyme before substrate addition by pH-stat technique. Conditions: Stomach. The assay is classed as single protein.
Assay [9] concerns the target T3, Pancreatic lipase-related protein 2 (Cavia porcellus). Kind of assay: Inhibition of guinea pig recombinant PLRP2 expressed in Aspergillus oryzae at 200 molar excess compound concentration pre-incubated for 2 hrs with enzyme before substrate addition by pH-stat technique.
The target in assay [10] is T4, Pancreatic triacylglycerol lipase (Homo sapiens). Kind of assay: Inhibition of human recombinant pancreatic lipase expressed in Pichia pastoris at 200 molar excess compound concentration pre-incubated for 2 hrs with enzyme before substrate addition by pH-stat technique.
Assay [11] concerns the target Monoacylglycerol lipase (Mycobacterium tuberculosis H37Rv) (UniProt O07427). Kind of assay: Inhibition of Mycobacterium tuberculosis Rv0183 assessed as half inactivation time pre-incubated with enzyme before substrate addition by pH-stat technique. A digest of the protocol: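 For the time course, Rv0183 was exposed to inhibitor at xI 4 at 25 °C without bile salt for 1 h. Residual activity was read at intervals by pH-stat at 37 °C using 100 µL MC18 in 15 mL 2.5 mM Tris-HCl pH 8.0, 150 mM NaCl, 3 mM NaTDC. t1/2 was derived from the curve. Runs were done at least in duplicate.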

Assay [12] shares this target. Kind of assay: Inhibition of Mycobacterium tuberculosis Rv0183 assessed as residual enzyme activity pre-incubated for 30 mins with enzyme before substrate addition by pH-stat technique. A digest of the protocol:
as §1

For assay [13], the target named is T1, Cutinase 1 (Fusarium vanettenii). The assay can be described thus: Inhibition of Fusarium solani pisi cutinase assessed as half inactivation time pre-incubated with enzyme before substrate addition by pH-stat technique. A digest of the protocol: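 Cutinase was preincubated at 25 °C with inhibitor at xI 4 in 2 mM NaTDC for 1 h. Residual activity was sampled at intervals by pH-stat at 37 °C on TC4 emulsion in 2.5 mM Tris-HCl pH 8.0, 150 mM NaCl, 0.25 mM NaTDC. t1/2 was taken from the time course. Runs were done at least in duplicate.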

Assay [14] has the same target. The assay can be described thus: Inhibition of Fusarium solani pisi cutinase assessed as residual enzyme activity pre-incubated for 30 mins with enzyme before substrate addition by pH-stat technique. A digest of the protocol: as §2
Assay [15] deals with Mycobacterium tuberculosis. Kind of assay: Inhibition of Mycobacterium tuberculosis LipY at 40 molar excess compound concentration pre-incubated for 30 mins with enzyme before substrate addition by pH-stat technique.

Activity calls are given as the source filed them. The rule behind the calls is not given here. Where only a bound is given, the exact number is not on record here.

The inhibition is the percentage by which the read-out fell short of the control.

With `CCCCCCCCCCC[C@@H](C[C@@H]1OC(=O)[C@H]1CCCCCC)OC(=O)[C@H](CC(C)C)NC=O`, the XI50 in [1] was 7.07 molar excess; in assay [2], more than 200 molar excess; in [3], 2.52 molar excess; in [4] it was 5.6 molar excess; in assay [5], 0.53 molar excess; in assay [6], 18.4 molar excess.
For the molecule `CCCCCCCCCC[C@@H]1CC[P@@](=O)(OC)OC(C)=C1C(=O)OC` (racemic), the values for the Activity in [7] and in [12] were 377 Da and 6%, respectively. The inhibition entry in assay [8], in assay [9] and in [10] was “inactive” throughout. Moreover, the T1/2 in assay [11] is 86.4 s. In addition, the results for the XI50 in [1], in [2] and in assay [3] were 2.81 molar excess, 1.13 molar excess and 1.98 molar excess, respectively.
Take `CO[P@]1(=O)OC[C@H]2COC(=O)C2=C(C)O1` (racemic): the inhibition entry in [8], in assay [9] and in assay [10] was “inactive” each time. In addition, the T1/2 in assay [13] was determined as 10.8 s. The Activity in [14] was 6%. The same molecule yielded an inhibition in assay [15] of 14%. The results for the XI50 in [2] and in assay [3] were 5.22 molar excess and 0.96 molar excess, respectively.
